Each block holds one compound with its values, some of them ahead of it. Active and inactive are the calls of the source. The calls are words filed in the database; no cut-off is given here.
Tests used:
Mus musculus [1] = assay: Increase in pulmonary vascular permeability in NCr mouse lung assessed as induction of capillary leakage in at 20 mg/kg, po administered a single oral dose by Evans blue dye assay; assay type: functional, organism-based
In short: (§1)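 Female NCr nude mice (4 per cohort) given a single oral dose, 20 or 50 mg/kg, or vehicle (0.5% HPMC, 0.1% Tween 80). Evans blue dye (20 mg/kg) injected 1 h later. After 30 min, mice anesthetized and perfused with 0.9% saline; lung dye measured by spectrophotometry and normalized to vehicle-treated animals.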

Calu-6 [2] = assay: Increase in pulmonary vascular permeability in tumor of human Calu6 cells xenografted NCr mouse assessed as induction of capillary leakage in at 20 mg/kg, po by Evans blue dye assay; assay type: functional, organism-based
COLO 205 [3] = assay: Increase in pulmonary vascular permeability in tumor of human COLO205 cells xenografted NCr mouse assessed as induction of capillary leakage in at 20 mg/kg, po by Evans blue dye assay; assay type: functional, organism-based
[4] = Clearance in Han Wistar rat at 3 mg/kg, iv by LCMS/MS method; assay type: ADME, organism-based; settings: in vivo
[5] = Volume of distribution at steady state in Han Wistar rat at 3 mg/kg, iv by LCMS/MS method; assay type: ADME, organism-based; settings: in vivo, read-out: Vdss
[6] = Half life in Han Wistar rat at 3 mg/kg, iv by LCMS/MS method; assay type: ADME, organism-based; settings: in vivo
[7] = Volume of distribution at steady state in beagle dog at 2.5 mg/kg, iv; assay type: ADME, organism-based, Canis lupus familiaris; settings: in vivo, read-out: Vdss
[8] = Half life in beagle dog at 2.5 mg/kg, iv by LCMS/MS method; assay type: ADME, organism-based, Canis lupus familiaris; settings: in vivo
[9] = Cmax in beagle dog at 10 mg/kg, po by LCMS/MS method; assay type: ADME, organism-based, Canis lupus familiaris; set-up: dose 10 mg/kg, route oral; settings: in vivo
[10] = Oral bioavailability in beagle dog at 10 mg/kg by LCMS/MS method; assay type: ADME, organism-based, Canis lupus familiaris; settings: in vivo
[11] = molecular target: Voltage-gated inwardly rectifying potassium channel KCNH2 (Homo sapiens, UniProt Q12809)
Chain of Voltage-gated inwardly rectifying potassium channel KCNH2 (Q12809 whole entry): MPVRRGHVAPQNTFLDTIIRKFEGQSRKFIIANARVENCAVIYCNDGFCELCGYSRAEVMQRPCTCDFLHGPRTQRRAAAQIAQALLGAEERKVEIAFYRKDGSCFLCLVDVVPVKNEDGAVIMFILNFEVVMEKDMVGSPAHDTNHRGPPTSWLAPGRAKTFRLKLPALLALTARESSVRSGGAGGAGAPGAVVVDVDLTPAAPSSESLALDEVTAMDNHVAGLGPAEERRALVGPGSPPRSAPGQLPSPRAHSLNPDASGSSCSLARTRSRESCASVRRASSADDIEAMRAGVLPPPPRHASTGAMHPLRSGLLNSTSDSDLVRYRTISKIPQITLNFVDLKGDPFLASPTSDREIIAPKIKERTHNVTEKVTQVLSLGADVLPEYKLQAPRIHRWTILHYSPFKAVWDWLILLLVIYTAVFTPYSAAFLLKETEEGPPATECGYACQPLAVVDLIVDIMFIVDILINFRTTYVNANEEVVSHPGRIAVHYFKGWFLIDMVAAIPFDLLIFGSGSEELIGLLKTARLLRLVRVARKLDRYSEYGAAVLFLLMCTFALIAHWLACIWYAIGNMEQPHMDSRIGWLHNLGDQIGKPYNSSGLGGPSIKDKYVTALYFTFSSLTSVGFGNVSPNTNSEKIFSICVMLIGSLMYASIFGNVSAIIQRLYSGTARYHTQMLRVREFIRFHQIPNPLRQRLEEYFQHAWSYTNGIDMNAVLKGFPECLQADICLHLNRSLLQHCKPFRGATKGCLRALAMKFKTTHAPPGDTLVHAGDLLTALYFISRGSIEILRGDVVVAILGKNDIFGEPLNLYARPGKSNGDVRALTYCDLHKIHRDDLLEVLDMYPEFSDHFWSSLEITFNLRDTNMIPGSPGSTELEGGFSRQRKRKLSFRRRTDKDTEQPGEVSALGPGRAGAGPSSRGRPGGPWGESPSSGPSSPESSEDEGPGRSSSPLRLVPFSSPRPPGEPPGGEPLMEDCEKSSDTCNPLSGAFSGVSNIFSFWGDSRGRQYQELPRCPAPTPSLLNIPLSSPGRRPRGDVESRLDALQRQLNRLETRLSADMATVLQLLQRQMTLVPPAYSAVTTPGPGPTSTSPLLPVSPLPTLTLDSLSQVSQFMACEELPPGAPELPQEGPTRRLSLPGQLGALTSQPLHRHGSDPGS

Calu-6 [12] = assay: Antitiumor activity against human Calu6 cells xenografted in NCr mouse assessed as tumor growth at 20 mg/kg, po bid dosed on day 13 to 32
Mus musculus [13] = assay: Increase in pulmonary vascular permeability in NCr mouse lung assessed as induction of capillary leakage in at 50 mg/kg, po administered a single oral dose by Evans blue dye assay; assay type: functional, organism-based; in short: as §1
[14] = Antitiumor activity against human Calu6 cells xenografted in NCr mouse assessed as tumor growth at 50 mg/kg, po bid dosed on day 11 to 33; assay type: functional; settings: Calu-6, po, read-out: GI
In short: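 Calu6 xenografts in female NCr-nude mice, oral dosing twice daily. Schedules: 20 mg/kg BID on days 13-32, or 50 mg/kg BID on days 11-33. Vehicle (HPMC) controls n=20, treated n=14. Tumor volume compared with controls.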

Calu-6 [15] = assay: Increase in pulmonary vascular permeability in tumor of human Calu6 cells xenografted NCr mouse assessed as induction of capillary leakage in at 50 mg/kg, po by Evans blue dye assay; assay type: functional, organism-based
COLO 205 [16] = assay: Increase in pulmonary vascular permeability in tumor of human COLO205 cells xenografted NCr mouse assessed as induction of capillary leakage in at 50 mg/kg, po by Evans blue dye assay; assay type: functional, organism-based
[17] = Clearance in Han Wistar rat at 4 mg/kg, iv by LCMS/MS method; assay type: ADME, organism-based; settings: in vivo
[18] = Volume of distribution at steady state in Han Wistar rat at 4 mg/kg, iv by LCMS/MS method; assay type: ADME, organism-based; settings: in vivo, read-out: Vdss
[19] = Clearance in beagle dog at 2 mg/kg, iv by LCMS/MS method; assay type: ADME, organism-based, Canis lupus familiaris; settings: in vivo
[20] = Volume of distribution at steady state in beagle dog at 2 mg/kg, iv by LCMS/MS method; assay type: ADME, organism-based, Canis lupus familiaris; settings: in vivo, read-out: Vdss
[21] = Half life in beagle dog at 2 mg/kg, iv by LCMS/MS method; assay type: ADME, organism-based, Canis lupus familiaris; settings: in vivo
[22] = Cmax in beagle dog at 5 mg/kg, po by LCMS/MS method; assay type: ADME, organism-based, Canis lupus familiaris; set-up: dose 5 mg/kg, route oral; settings: in vivo
[23] = Oral bioavailability in beagle dog at 5 mg/kg by LCMS/MS method; assay type: ADME, organism-based, Canis lupus familiaris; settings: in vivo

clearance [4]: 8 mL/min/kg | Vd [5]: 1.2 L/kg | half-life [6]: 2.4 h | Vd [7]: 0.6 L/kg | half-life [8]: 4.9 h | Cmax [9]: 31.1 µM | bioavailability [10]: 81%
Compound: CCn1c([C@@H](C)NS(=O)(=O)c2ccc(C#N)nc2)nc2cnc(C(F)(F)F)cc21
Activity (Mus musculus [1]): Active | Activity (Calu-6 [2]): inactive | Activity (COLO 205 [3]): inactive | IC50 [11]: > 200 µM | growth inhibition (GI) (Calu-6 [12]): inactive

clearance [17]: 10 mL/min/kg | Vd [18]: 1.3 L/kg | clearance [19]: 2 mL/min/kg | Vd [20]: 0.7 L/kg | half-life [21]: 4.6 h | Cmax [22]: 10.7 µM | bioavailability [23]: 71%
Compound: CCn1c([C@@H](C)NS(=O)(=O)c2ccc(C#N)nc2)nc2cnc(C3CC3)cc21
Activity (Mus musculus [13]): Active | inhibition in vivo at 50 mg/kg [14]: 32% | Activity (Calu-6 [15]): inactive | Activity (COLO 205 [16]): inactive

— ChEMBL document CHEMBL3603779, “Identification and Optimization of Benzimidazole Sulfonamides as Orally Bioavailable Sphingosine 1-Phosphate Receptor 1 Antagonists with in Vivo Activity” (J Med Chem, 2015)
